Rin1-Abl PPI inh – inhibitors of human Rin1-Abl protein interaction. inhibition, % at 7.35 µM. 0.4% of 360,000 active. P00519+Q13671. TR-FRET Rin1/Abl binding, biochemical; in the data active = inhibition above about 5%, passing the limit was not always enough
UBC13 polyUb – inhibitors of human UBC13 polyubiquitin chain formation | P61088 | TR-FRET | inhibition, % at 20 µM | 0.47% of 330,000 active | AID 485273; in the data active = inhibition above about 45%, passing the limit was not always enough; inconclusive = no clear call, values can overlap the other calls
ALR H2O2 inh – inhibitors of human sulfhydryl oxidase ALR. inhibition, % (no concentration beside the values). AID 485317. P55789. purified ALR, DTT oxidation, H2O2 HRP-luminol luminescence. 3.8% of 290,000 active;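 active = mean replicate inhibition above about 79%, with every replicate also reaching it, limit read from the data; inconclusive = only one of the two criteria met; inactive = mean below limit and not every replicate reaching it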
UBC9 SUMO inh – SUMOylation inhibition; P63279; HTRF SUMOylation assay, SAE1/SAE2 + UBC9, in vitro; inhibition, % at 35 µM; 0.36% of 290,000 active; AID 2006; in the data active = inhibition above about 50%, passing the limit was not always enough; inconclusive = no clear call, values can overlap the other calls
PREPL inh – inhibitors of human prolyl oligopeptidase-like enzyme PREPL; Q4J6C6; recombinant PREPL, fluorescence polarization activity-based probe; inhibition, % at 5.96 µM; 0.68% of 320,000 active; AID 2751; in the data active = inhibition above about 43%;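 note: 0% = enzyme with DMSO and 100% = wells lacking enzyme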
RBBP9 inhibitor – inhibitors of human serine hydrolase RBBP9 | recombinant RBBP9, FP-Rh probe fluorescence polarization | inhibition, % at 7.94 µM | 0.2% of 220,000 active | AID 1515;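 active = inhibition above the campaign mean of all tested compounds plus 3 SD, cut at about 14% in these data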;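 note: plate controls were DMSO wells with RBBP9 for no effect and wells lacking RBBP9 protein for full effect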
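System: RBBP9 protein / Quantity: 2.5 µM RBBP9 dispensing solution, before mixing / Also added: Serine-hydrolase probe FP-Rh, 375 nM pre-mixing / Dosing: 7.94 µM single dose, 0.794% DMSO / Timing: enzyme-compound preincubation 30 min, then probe labeling 45 min, 25 °C / Signal: FP readout at 525/598 nm / Controls: DMSO-treated enzyme wells and wells lacking RBBP9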
Casp3 UBC13 ctr – inhibits human caspase-3 in UBC13 counter-screen. shares compounds with UBC13 polyUb. Recombinant caspase-3, Caspase-Glo 3/7 luminescence, 60 min. inhibition, % at 20 µM. 4% of 1,400 active. AID 488856;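 active = mean inhibition across replicates above about 26%, limit read from the data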;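 note: plate controls were DMSO with caspase-3 for no effect and DMSO wells lacking enzyme for full effect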
UBC13 confirm – human UBC13 polyubiquitin inhibition, confirmed; shares compounds with UBC13 polyUb; UBC13 polyubiquitination, TR-FRET, biochemical; inhibition, % at 10 µM; 68% of 1,400 active; AID 488859; in the data active = inhibition above about 45%; inconclusive = no clear call, values can overlap the other calls
* = called active by the depositor; ? = inconclusive; nt = no result given. In the library only some 4.3% were active in any assay of this set; here they are far more common.

SMILES	Rin1-Abl PPI inh	UBC13 polyUb	ALR H2O2 inh	UBC9 SUMO inh	PREPL inh	RBBP9 inhibitor	Casp3 UBC13 ctr	UBC13 confirm
COc1cccc(CNC(=O)C2CSC3(C)CCC(=O)N23)c1 (centres undefined)	-0.7	6.9	-5.9	nt	-8.7	nt	nt	nt
CCCCC(=O)NC(=S)NNC(=O)c1ccc(OC)cc1	-6.5	68.6*	nt	-8.9	0.8	0.4	1.9	40.8
CCc1ccc(NC(=O)[C@H](C)NC(=O)C2CCN(C(=O)[C@@H](N)C(C)C)CC2)cc1	3.8	3.9	-7.7	11.0	3.4	nt	nt	nt
C=CCNC(=O)c1onc(CSc2ccccc2)c1C(=O)O	1.2	-9.0	8.6	-5.2	6.1	3.3	nt	nt
COc1ccc(-c2cc3c(=O)n(CC(=O)NCCCN4CCC(N5CCCCC5)CC4)nc(C)n3n2)cc1	-0.2	71.1*	-7.4	13.1	2.4	nt	-0.9	34.0
CN1CCCC(CC2c3ccccc3Sc3ccccc32)C1 (centres undefined)	-0.6	46.3*	0.9	nt	-47.4	nt	-0.5	27.0
COCCNC(=O)C1CC(c2cccc([N+](=O)[O-])c2)=NO1 (centres undefined)	1.2	?	-1.8	28.1	1.9	4.5	nt	nt
Cc1ccccc1-c1nc(CS(=O)CC(=O)NC(C)CCc2ccccc2)c(C)o1 (centres undefined)	-1.0	-8.2	-14.3	10.0	-16.8	nt	nt	nt
CC(=O)Nc1ccc(NC(=O)c2nc(S(=O)(=O)Cc3ccccc3)ncc2Cl)cc1	-1.0	47.4*	1.6	9.2	-3.0	nt	-4.5	45.2*
CN(C)CCCN(C(=O)c1ccc(S(=O)(=O)N2CCCCC2)cc1)c1nc2cc3c(cc2s1)OCO3	1.7	54.7*	5.8	6.6	24.9	nt	-0.5	89.6*
CC1(C)Cc2cccc(OCC(=O)Nc3cccnc3Cl)c2O1	1.8	0.1	-13.2	18.5	9.4	-5.6	nt	nt
CCCCN(CC)CCNC(=O)c1nn(-c2ccc(OC)cc2)c(=O)c2c1c1ccccc1n2C	-2.7	22.0	-3.7	4.7	-39.8	-3.3	nt	nt
Cc1ccc(N2C(=O)CN(Cc3sccc3C)C2=S)cc1C	-1.2	-1.4	nt	-24.8	3.5	-6.4	nt	nt
CC(C)CC(C(=O)NC(C)(C)C)N(Cc1cccs1)C(=O)c1snc(C(N)=O)c1N (centres undefined)	0.5	65.0*	-6.3	14.8	14.1	-10.7	-1.9	66.9*
COc1ccc(/C=C/C(=O)Nc2c(C)nn(C)c2C)cc1COc1ccc(Cl)cc1Br	2.8	60.1*	-2.1	-6.5	-7.6	-9.0	-1.9	63.2*
Cc1nc2sccn2c(=O)c1CCN1CCC(=C(c2ccc(F)cc2)c2ccc(F)cc2)CC1	1.2	45.3*	-20.2	-3.6	1.8	-7.0	-1.4	22.2
CSc1cnn(Cc2ccccc2)c(=O)c1SCc1ccccc1	1.4	nt	1.1	-45.3	1.0	-7.7	nt	nt
NC(=S)Nc1nc2ccccc2[nH]c1=O	nt	59.8*	2.3	3.0	11.0	-8.3	-5.4	63.6*
COc1ccc(C(=O)CSc2nnc(CNC(=O)c3ccc(OC)c(OC)c3)n2C)cc1	2.2	-1.9	5.1	7.6	3.9	-3.0	nt	nt
O=C(O)c1ccc(OCCn2ccnc2)cc1	-3.8	-11.9	-21.2	-3.1	-2.8	1.3	nt	nt
NC(=O)c1sc2nc3c(c(-c4ccco4)c2c1N)CCC3	-5.1	16.7	-21.5	49.7	31.4	-3.8	nt	nt
COc1cc(C2CC(=O)Oc3c(C(CCN4CCOCC4)c4ccc(N(C)C)cc4)c(OC)cc(OC)c32)cc(OC)c1OC (centres undefined)	0.7	14.8	nt	3.7	37.6	nt	nt	nt
O=C(COC(=O)c1cc(Cl)ccc1O)NC(=O)NCc1ccccc1	-0.7	49.5*	1.1	nt	6.0	nt	-3.2	?
CCCCNc1c(-c2ccc(OC)c(SC3CCCCC3)c2)nc2cc(C)ccn12	2.4	49.9*	nt	nt	18.4	nt	2.7	21.7
CCCCCCCCCCOC(=O)Cn1c(COc2ccc(OC)cc2)[n+](C)c2ccccc21	1.2	62.8*	-23.2	17.3	-13.5	nt	5.2	80.9*
